# Results as given in ChEMBL document CHEMBL1131066, “2-Substituted aminopyrido[2,3-d]pyrimidin-7(8H)-ones. structure-activity relationships against selected tyrosine kinases and in vitro and in vivo anticancer activity” (J Med Chem, 1998).
# Assays:
# SK-OV-3 [1] = test: Difference in days for treated (T) and control (C) SK-OV-3 cell tumors to reach 750 mg in mice at 20.3 mg/kg peroral dose, days 20-34 administration; type: functional; details: route oral
# Summary of the method: (§1)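 Nude mice (NCr nu/nu), 18–22 g, 6–8 per group, randomized and implanted with serially passaged tumor fragments in the right axilla on day 0. Dosed by average cage weight. Vehicle was 50 mM sodium lactate buffer, pH 4.0, or a 0.5% methyl cellulose suspension for one compound. Cisplatin was given in saline. T − C is the difference in days for treated and control tumors to reach 750 mg.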
# HT-29 [2] = test: Difference in days for treated (T) and control (C) HT-29 cell tumors to reach 750 mg in mice at 10.2 mg/kg peroral dose, days 15-29 administration; type: functional; details: route oral; summary of the method: as §1
# COLO 205 [3] = test: Weight change of COLO 205 tumor cells in mice at 10 mg/kg peroral dose, days 14-28 administration; type: functional; details: route oral
# Summary of the method: (§2)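 Tumor-bearing nude mice (NCr nu/nu, 18–22 g, 6–8 per group) were implanted in the right axilla with tumor fragments on day 0 and dosed by average cage weight. Vehicle was 50 mM sodium lactate pH 4.0, or 0.5% methyl cellulose suspension; cisplatin was given in saline. Host body weight change is given as the maximum treatment-related weight loss.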
# C6 [4] = test: Net reduction in tumor burden between first and last treatments of C6 glioma cell tumors in mice at 5 mg/kg peroral dose, days 1-15 administration; type: functional; details: route oral
# Summary of the method: (§3)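 NCr nu/nu nude mice (18–22 g, 6–8 per group, randomized) had tumor fragments, kept by serial passage in nude mice, implanted in the right axilla on day 0. Mice were dosed by average cage weight on the listed days, over a range from toxic to ineffective doses. Vehicle was 50 mM sodium lactate pH 4.0 or 0.5% methyl cellulose suspension. Net log cell kill was taken between first and last treatments.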
# COLO 205 [5] = test: Difference in days for treated (T) and control (C) COLO 205 cell tumors to reach 750 mg in mice at 10 mg/kg peroral dose, days 14-28 administration; type: functional; details: route oral; summary of the method: as §1
# C6 [6] = test: Net reduction in tumor burden between first and last treatments of C6 glioma cell tumors in mice at 10 mg/kg peroral dose, days 1-15 administration; type: functional; details: route oral; summary of the method: as §3
# C6 glioma = test: Difference in days for treated (T) and control (C) C6 glioma tumors to reach 750 mg in mice at 5 mg/kg peroral dose, days 1-15 administration; details: route oral
# C6 [7] = test: Weight change of C6 glioma cell tumor in mice at 10 mg/kg peroral dose, days 1-15 administration; type: functional, organism-based; set-up: dose 10 mg/kg; summary of the method: as §2
# A-431 [8] = test: Net reduction in tumor burden between first and last treatments in A431 cell tumors in mice at 20 mg/kg peroral dose, days 7-21 administration; type: functional; details: route oral; summary of the method: as §3
# A-431 [9] = test: Difference in days for treated (T) and control (C) A431 cell tumors to reach 750 mg in mice at 20 mg/kg peroral dose, days 7-21 administration; type: functional; details: route oral; summary of the method: as §1
# SK-OV-3 [10] = test: Net reduction in tumor burden between first and last treatments of SK-OV-3 cell tumors in mice at 20.3 mg/kg peroral dose, days 20-34 administration; type: functional; details: route oral; summary of the method: as §3
# HT-29 [11] = test: Net reduction in tumor burden between first and last treatments of HT-29 cell tumors in mice at 10.2 mg/kg peroral dose, days 15-29 administration; type: functional; details: route oral; summary of the method: as §3
# Mus musculus [12] = test: Difference in days for treated (T) and control (C) PDGF-transfected fibroblast tumors to reach 750 mg in mice at 15 mg/kg peroral dose, days 1-15 administration; type: functional; details: route oral; summary of the method: as §1
# C6 [13] = test: C6 cell growth in soft agar with continuous treatment; type: functional, cell-based, Rattus norvegicus; details: Rattus norvegicus, C6
# Summary of the method: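 C6 rat glioma cells (F10 Ham's with 15% horse serum, 2.5% fetal calf serum) exposed 3 days to a concentration series, then plated in soft agar with compound still present at the same concentration; colonies stained and counted after two weeks. IC50; mean of two experiments, each in duplicate.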
# MCF7 [14] = test: Difference in days for treated (T) and control (C) MCF-7 cell tumors to reach 750 mg in mice at 12 mg/kg peroral dose, days 1-15 administration; type: functional; details: route oral; summary of the method: as §1
# C6 [15] = test: Weight change of C6 glioma tumor cells in mice at 5 mg/kg peroral dose, days 1-15 administration; type: functional, Mus musculus; details: route oral; summary of the method: as §2
# MCF7 [16] = test: Net reduction in tumor burden between first and last treatments of MCF-7 cell tumors in mice at 12 mg/kg peroral dose, days 1-15 administration; type: functional; details: route oral; summary of the method: as §3
# NIH3T3 [17] = test: Growth of NIH3T3 cell colonies in soft agar with continuous treatment; type: functional, cell-based; details: Mus musculus
# Summary of the method: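 Soft agar cloning used PDGF-B-transfected NIH3T3 (NIH3T3/PDGF) cells. Cells were exposed 3 days to a concentration series, then plated in soft agar with the matching compound concentration kept present. Colonies were stained and counted after two weeks. IC50; mean of two experiments, each in duplicate.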
# COLO 205 [18] = test: Net reduction in tumor burden between first and last treatments of COLO 205 cell tumors in mice at 10 mg/kg peroral dose, days 14-28 administration; type: functional; details: route oral; summary of the method: as §3
# Mus musculus [19] = test: Net reduction in tumor burden between first and last treatments in PDGF-transfected fibroblast cells in mice at 9.5 mg/kg peroral dose, days 1-15 administration; details: route oral
# C6 [20] = test: Difference in days for treated (T) and control (C) C6 glioma cell tumors to reach 750 mg in mice at 10 mg/kg peroral dose, days 1-15 administration; type: functional; details: route oral; summary of the method: as §1
# Mus musculus [21] = test: Net reduction in tumor burden between first and last treatments of PDGF-transfected fibroblast cells in mice at 15 mg/kg peroral dose, days 1-15 administration; type: functional; details: route oral; summary of the method: as §3
# Mus musculus [22] = test: Difference in days for treated (T) and control (C) PDGF-transfected fibroblast tumors to reach 750 mg in mice at 9.5 mg/kg peroral dose, days 1-15 administration; details: route oral
# SK-OV-3 [23] = test: Weight change of SK-OV-3 cell tumors in mice at 20.3 mg/kg peroral dose, days 20-34 administration; type: functional; details: route oral
# Summary of the method: (§4)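 Nude mice (NCr nu/nu, 18–22 g, 6–8 per group) were randomized and implanted with serially passaged tumor fragments in the right axilla on day 0. Oral dosing was based on average cage weight, on the days stated, over a dose range from toxic to ineffective. Vehicle was 50 mM sodium lactate buffer, pH 4.0, or 0.5% methyl cellulose suspension. Host weight change is reported as maximum treatment-related loss.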
# MCF7 [24] = test: Weight change of MCF-7 tumor cells in mice at 12 mg/kg peroral dose, days 1-15 administration; type: functional, organism-based; set-up: dose 12 mg/kg; summary of the method: as §2
# NIH3T3/PDGF = test: Weight change of NIH3T3/PDGF cell tumors in mice at 9.5 mg/kg peroral dose, days 1-15 administration; details: route oral
# A-431 [25] = test: Weight change of A431 cell tumor in mice at 20 mg/kg peroral dose, days 7-21 administration; type: functional; details: route oral; summary of the method: as §2
# HT-29 [26] = test: Weight change of HT-29 tumor cells in mice at 10.2 mg/kg peroral dose, days 15-29 administration; type: functional; details: route oral; summary of the method: as §2
# NIH3T3 [27] = test: Growth of NIH3T3 cell colonies in soft agar with discontinued treatment; type: functional, cell-based; details: Mus musculus
# Summary of the method: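 PDGF-B-transfected NIH3T3 (NIH3T3/PDGF) cells exposed 3 days to a concentration series, washed free of inhibitor, plated in drug-free soft agar; colonies stained and counted after two weeks. IC50; mean of two experiments, each in duplicate.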
# C6 [28] = test: Inhibition of C6 cell proliferation in sulforhodamine B assay; type: functional, cell-based, Rattus norvegicus; details: Rattus norvegicus, C6
# Summary of the method: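 C6 rat glioma cells (F10 Ham's, 15% horse serum, 2.5% fetal calf serum) seeded and allowed 24 h to attach, then given serial 2-fold compound dilutions; 4 d at 37 °C, 5% CO2; growth read by sulforhodamine B staining. IC50; mean of two experiments, each in triplicate.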
# Mus musculus [29] = test: Weight change of PDGF-transfected fibroblast cells in mice at 15 mg/kg peroral dose, days 1-15 administration; type: functional; details: route oral; summary of the method: as §4
smiles,measurement,setting,value
CCN(CC)CCOc1ccc(Nc2ncc3cc(-c4c(Cl)cccc4Cl)c(=O)n(C)c3n2)cc1 [PD-0166285],T-C,SK-OV-3 [1],10.6 days
same,T-C,HT-29 [2],9.6 days
same,Weight change,COLO 205 [3],-4 g
same,Net cell kill,C6 [4],-0.8 log10
same,T-C,COLO 205 [5],0.6 days
same,Net cell kill,C6 [6],-1 log10
same,T-C,C6 glioma,0.3 days
same,Weight change,C6 [7],Weight gain
same,Net cell kill,A-431 [8],-0.5 log10
same,T-C,A-431 [9],3.7 days
same,Net cell kill,SK-OV-3 [10],-0.1 log10
same,Net cell kill,HT-29 [11],-0.2 log10
same,T-C,Mus musculus [12],2.2 days
same,IC50,C6 [13],0.12 µM
same,T-C,MCF7 [14],1.1 days
same,Weight change,C6 [15],-0.1 g
same,Net cell kill,MCF7 [16],-0.6 log10
same,IC50,NIH3T3 [17],0.0011 µM
same,Net cell kill,COLO 205 [18],-0.7 log10
same,Net cell kill,Mus musculus [19],-1.6 log10
same,T-C,C6 [20],0.4 days
same,Net cell kill,Mus musculus [21],-1.8 log10
same,T-C,Mus musculus [22],3.3 days
same,Weight change,SK-OV-3 [23],-4 g
same,Weight change,MCF7 [24],Weight gain
same,Weight change,NIH3T3/PDGF,-4.1 g
same,Weight change,A-431 [25],-3.1 g
same,Weight change,HT-29 [26],0 g
same,IC50,NIH3T3 [27],0.01 µM
same,IC50,C6 [28],0.34 µM
same,Weight change,Mus musculus [29],-0.4 g
